# Assay results: ChEMBL document CHEMBL5247635 (Eur J Med Chem, 2022)
# pEC50, pIC50, pKd, pKi: −log10 of the molar value. The source made the active and inactive calls. The rule behind the calls is not given here.
# Legend:
# Leishmania infantum [1] = experiment: Antileishmanial activity against Leishmania infantum MCAN/ES/89/IPZ229/1/89 axenic amastigotes assessed as reduction in parasite viability treated for 24 hrs by PI staining based flow cytometry; assay type: functional, organism-based; conditions: MCAN/ES/89/IPZ229/1/89, 24 h
# Procedure, shortened: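 Axenic amastigotes were seeded from log-phase cultures at 10^5 parasites/mL in M199-based medium at pH 5.4. They were derived from promastigotes by 3 days at 37 °C. Compounds at 2.3–75 µM for 24 h at 37 °C. Viability read by propidium iodide flow cytometry. EC50 ± SE from three independent experiments, each in triplicate.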
# [2] = Cytotoxicity against human HepG2 cells assessed as reduction in cell proliferation measured after 72 hrs by crystal violet staining based analysis; assay type: toxicity
# [3] = Thermodynamic aqueous solubility of compound at 25 degreeC measured after 24 hrs by HPLC analysis; assay type: physicochemical; conditions: buffer, read-out: Therm_solubility
# Procedure, shortened: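 Excess compound was suspended in water (pH 5.5), sonicated 10 min, equilibrated overnight at room temperature, and centrifuged. Supernatant was diluted and quantified by HPLC (UV 254 nm) against a five-point standard curve (10–500 µM).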
# Trypanothione reductase [4] = molecular target: T1, Trypanothione reductase (Leishmania infantum, UniProt A4HSF7); experiment: Disruption of HIS-FLAG-tagged recombinant Leishmania infantum TryR dimerization expressed in Escherichia coli Rossetta BL21 (DE3) cells incubated for 16 hrs by ELISA analysis
# Procedure, shortened: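 400 nM HIS-FLAG-tagged LiTryR (co-purified with HIS-tagged LiTryR as heterodimer) incubated with compound (3.1–75 μM) in 50 mM Tris pH 8.0, 300 mM NaCl, 16 h, 37 °C with vigorous shaking; centrifuged, supernatant captured on α-FLAG plates, detected with HRP-α-HIS antibody and o-phenylenediamine, A490. Signal normalized to DMSO; IC50 by nonlinear regression; triplicate, three independent experiments.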
# [5] = Selectivity index, ratio of CC50 for human HepG2 cells to EC50 for Leishmania infantum MCAN/ES/89/IPZ229/1/89 axenic amastigotes; assay type: toxicity; conditions: read-out: Ratio CC50/EC50
# [6] = Selectivity index, ratio of CC50 for human HepG2 cells to EC50 for GFP-expressing Leishmania infantum intracellular amastigotes infected in human THP-1 derived macrophage cells; assay type: toxicity, cell-based; conditions: read-out: Ratio CC50/EC50
# Leishmania infantum [7] = experiment: Antileishmanial activity against GFP-expressing Leishmania infantum intracellular amastigotes infected in human THP-1 derived macrophage cells assessed as reduction in parasite viability measured for 72 hrs by resazurin/alamar blue fluorometric assay; assay type: functional, organism-based
# Procedure, shortened: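 Human THP-1-derived macrophages infected with GFP-expressing L. infantum amastigotes; compounds at 2.3–75 µM, infected cells monitored for 72 h. EC50 ± SE from three independent experiments.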
# [8] = Cytotoxicity against human HepG2 cells assessed as reduction in cell proliferation treated for 24 hrs by crystal violet staining based analysis; assay type: toxicity
# Trypanothione reductase [9] = molecular target: T1, Trypanothione reductase; experiment: Inhibition of HIS-tagged recombinant Leishmania infantum TryR oxidoreductase activity expressed in Escherichia coli in the presence of NADPH by spectrophotometry based DTNB-coupled assay
# Procedure, shortened: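 HIS-tagged LiTryR was used in a DTNB-coupled assay at 26 °C. Buffer: 40 mM HEPES pH 7.5, 1 mM EDTA, 30 µM NADP+, 25 µM DTNB, 150 µM NADPH, 1.75% DMSO. Standard runs used 1 µM TS2 and 7 nM enzyme; cross-species runs used 50 µM TS2 and 0.5 nM enzyme. Started with NADPH + TS2; TNB read at 412 nm. Compounds were screened at 75 µM first. Three independent experiments.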
# Leishmania infantum [10] = experiment: Antileishmanial activity against H2O2-induced Leishmania infantum promastigotes assessed as reduction in non-protein thiol content at 5 mM treated for 72 hrs by CMF diacetate probe based flow cytometry relative to control; assay type: functional; set-up: scale not given: the % may be the effect or the level left
# Procedure, shortened: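 Promastigotes grown in RPMI-1640 with 10% FCS and 25 mM HEPES pH 7.2 at 26 °C. Treatments were 75 µM for 1 h, 5 mM BSO for 72 h, or both combined; vehicle served as control. Some parasites were also H2O2-treated. Non-protein thiols read by flow cytometry as CMF diacetate green fluorescence in PI-excluding live parasites. Means of nine independent experiments with 99.0% confidence intervals.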
# Leishmania infantum [11] = experiment: Antileishmanial activity against Leishmania infantum promastigotes assessed as reduction in parasite growth at 5 mM treated for 72 hrs; assay type: functional, organism-based
# Trypanothione reductase [12] = molecular target: Trypanothione reductase (Trypanosoma brucei brucei, UniProt P39051); experiment: Inhibition of HIS-tagged recombinant Trypanosoma brucei TryR oxidoreductase activity expressed in Escherichia coli in the presence of NADPH by spectrophotometry based DTNB-coupled assay
# Procedure, shortened: (§1)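 HIS-tagged TryR from each species was expressed in E. coli. Activity was read by DTNB-coupled assay at 26 °C in 40 mM HEPES pH 7.5, 1 mM EDTA, 30 µM NADP+, 25 µM DTNB, 150 µM NADPH, 1.75% DMSO. Conditions were 50 µM TS2 and 0.5 nM enzyme; reaction started with NADPH + TS2. TNB absorbance at 412 nm. Three independent experiments.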
# Trypanothione reductase [13] = molecular target: Trypanothione reductase (Trypanosoma cruzi, UniProt P28593); experiment: Inhibition of HIS-tagged recombinant Trypanosoma cruzi TryR oxidoreductase activity expressed in Escherichia coli in the presence of NADPH by spectrophotometry based DTNB-coupled assay; procedure, shortened: as §1
# Trypanothione reductase [14] = molecular target: Trypanothione reductase (Trypanosoma congolense, UniProt P13110); experiment: Inhibition of HIS-tagged recombinant Trypanosoma congolense TryR oxidoreductase activity expressed in Escherichia coli in the presence of NADPH by spectrophotometry based DTNB-coupled assay; procedure, shortened: as §1
# Trypanothione reductase [15] = molecular target: T1, Trypanothione reductase; experiment: Competitive inhibition of HIS-FLAG-tagged recombinant Leishmania infantum TryR expressed in Escherichia coli using TS2 substrate assessed as inhibition constant in the presence of NADPH by spectrophotometry based DTNB-coupled assay
# Trypanothione reductase [16] = molecular target: T1, Trypanothione reductase; experiment: Competitive inhibition of HIS-FLAG-tagged recombinant Leishmania infantum TryR expressed in Escherichia coli assessed as dissociation constant by SPR assay
# T1 sequence (A4HSF7 whole entry): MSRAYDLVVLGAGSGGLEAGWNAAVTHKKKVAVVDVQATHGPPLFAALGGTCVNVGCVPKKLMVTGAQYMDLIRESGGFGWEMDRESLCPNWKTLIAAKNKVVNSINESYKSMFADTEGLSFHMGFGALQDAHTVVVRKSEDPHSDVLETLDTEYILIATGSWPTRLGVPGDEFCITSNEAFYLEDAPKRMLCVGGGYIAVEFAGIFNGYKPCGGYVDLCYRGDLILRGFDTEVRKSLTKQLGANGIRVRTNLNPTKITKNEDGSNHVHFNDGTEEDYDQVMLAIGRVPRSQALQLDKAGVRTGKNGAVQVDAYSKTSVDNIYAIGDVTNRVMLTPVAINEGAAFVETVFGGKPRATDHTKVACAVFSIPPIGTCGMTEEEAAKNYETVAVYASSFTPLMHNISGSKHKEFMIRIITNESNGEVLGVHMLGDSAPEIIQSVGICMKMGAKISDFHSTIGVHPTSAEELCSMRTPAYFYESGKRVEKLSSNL
# Sequence of Trypanothione reductase (Trypanosoma cruzi, UniProt P28593) (P28593 whole entry): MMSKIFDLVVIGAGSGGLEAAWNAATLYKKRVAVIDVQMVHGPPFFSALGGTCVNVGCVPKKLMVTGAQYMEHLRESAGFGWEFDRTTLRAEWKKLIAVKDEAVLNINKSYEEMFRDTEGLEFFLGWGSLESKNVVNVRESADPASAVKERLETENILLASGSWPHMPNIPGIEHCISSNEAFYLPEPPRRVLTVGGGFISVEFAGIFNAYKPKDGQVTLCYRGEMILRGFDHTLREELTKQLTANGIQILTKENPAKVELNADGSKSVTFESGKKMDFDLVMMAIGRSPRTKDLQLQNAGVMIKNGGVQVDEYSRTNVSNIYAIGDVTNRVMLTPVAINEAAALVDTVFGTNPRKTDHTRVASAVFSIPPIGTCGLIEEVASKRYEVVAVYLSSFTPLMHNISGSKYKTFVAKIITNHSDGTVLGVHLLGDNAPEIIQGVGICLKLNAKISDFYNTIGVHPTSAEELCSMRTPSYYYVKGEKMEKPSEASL
# Sequence of Trypanothione reductase (Trypanosoma congolense, UniProt P13110) (P13110 whole entry): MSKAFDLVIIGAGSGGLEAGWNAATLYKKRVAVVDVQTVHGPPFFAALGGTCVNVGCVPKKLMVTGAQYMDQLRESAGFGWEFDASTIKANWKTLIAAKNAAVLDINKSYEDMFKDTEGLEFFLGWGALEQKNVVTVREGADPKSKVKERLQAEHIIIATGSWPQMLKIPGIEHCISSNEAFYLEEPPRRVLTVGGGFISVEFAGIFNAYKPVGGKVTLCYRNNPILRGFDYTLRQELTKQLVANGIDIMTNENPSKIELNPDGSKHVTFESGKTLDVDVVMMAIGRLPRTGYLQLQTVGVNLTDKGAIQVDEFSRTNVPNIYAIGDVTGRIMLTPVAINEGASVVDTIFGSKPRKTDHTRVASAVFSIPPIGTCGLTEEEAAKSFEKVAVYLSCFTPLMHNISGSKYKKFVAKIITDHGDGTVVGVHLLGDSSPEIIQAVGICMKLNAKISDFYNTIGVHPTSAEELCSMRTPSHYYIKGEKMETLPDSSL
# Sequence of Trypanothione reductase (Trypanosoma brucei brucei, UniProt P39051) (P39051 whole entry): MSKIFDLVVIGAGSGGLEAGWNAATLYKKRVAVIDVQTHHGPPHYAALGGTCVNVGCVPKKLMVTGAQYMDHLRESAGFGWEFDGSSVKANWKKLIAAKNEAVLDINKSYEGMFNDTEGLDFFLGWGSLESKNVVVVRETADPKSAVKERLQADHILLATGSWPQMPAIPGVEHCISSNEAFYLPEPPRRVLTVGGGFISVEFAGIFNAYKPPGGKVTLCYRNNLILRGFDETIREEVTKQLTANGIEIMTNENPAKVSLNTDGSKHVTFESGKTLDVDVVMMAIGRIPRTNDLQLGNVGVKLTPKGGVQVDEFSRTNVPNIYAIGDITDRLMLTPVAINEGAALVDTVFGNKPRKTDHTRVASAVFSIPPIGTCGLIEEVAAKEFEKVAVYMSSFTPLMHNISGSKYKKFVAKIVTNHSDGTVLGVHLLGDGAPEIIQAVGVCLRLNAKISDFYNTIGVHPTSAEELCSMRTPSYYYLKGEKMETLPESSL
pIC50 (Trypanothione reductase [4]),pIC50 (Trypanothione reductase [9]),Compound,pEC50 (Leishmania infantum [1]),CC50 at 72 h [2],solubility thermodynamic at 24 h [3],selectivity ratio [5],selectivity ratio [6],pEC50 (Leishmania infantum [7]),CC50 at 24 h [8],other results
,,NCCCCc1cn(-c2ccc(-c3nc(CCc4ccc(-c5ccccc5)cc4)cs3)c(OCCN3CCNC3=O)c2)nn1.O=C(O)C(F)(F)F,,40.5 µM,200 µg/mL,,< 1,4.28,,
< 4.12,5.40,C[n+]1nn(-c2ccc(-c3nc(-c4ccc(-c5ccccc5)cc4)c(-c4ccccc4)s3)c(OCCN3CCNC3=O)c2)cc1CCCCN,5.19,34.5 µM,,> 12.3,2.4,4.85,> 75 µM,
,,CCCCS(=N)(=O)CCC(N)C(=O)O (racemic) [BUTHIONINE SULFOXIMINE],,,,,,,,Activity (Leishmania infantum [10]): 50%; Activity (Leishmania infantum [11]): inactive
< 4.12,5.11,C[n+]1nn(-c2ccc(-c3nc(CCc4ccc(Oc5ccccc5)cc4)c(-c4ccccc4)s3)c(OCCN3CCNC3=O)c2)cc1CCCCN,5.05,,,4,,,35.2 µM,
< 4.12,5.68,C[n+]1nn(-c2ccc(-c3nc(CCc4ccccc4)cs3)c(OCC3CCNCC3)c2)cc1CCCCN,4.55,,,> 2.6,,,> 75 µM,
< 4.12,4.74,COc1cc(-n2cc(CCCCN)[n+](C)n2)ccc1-c1nc(CCc2ccccc2)cs1,4.70,,,> 3.8,,,> 75 µM,
,,NCCCCc1cn(-c2ccc(-c3nc(CCc4cccc5ccccc45)cs3)c(OCCN3CCNC3=O)c2)nn1.O=C(O)C(F)(F)F,,> 29 µM,2100 µg/mL,,< 1,< 4.12,,
,,NCCCCc1cn(-c2ccc(-c3nc(CCc4ccccc4)cs3)c(OCCN3CCNC3=O)c2)nn1.O=C(O)C(F)(F)F,,27.8 µM,6400 µg/mL,,< 1,4.53,,
,,NCCCc1cn(-c2ccc(-c3nc(CCc4ccc(-c5ccccc5)cc4)cs3)c(OCCN3CCNC3=O)c2)nn1.O=C(O)C(F)(F)F,,37.3 µM,2800 µg/mL,,< 1,< 4.12,,
,,NCCCCc1cn(-c2ccc(-c3nc(-c4ccccc4)c(-c4ccccc4)s3)c(OCCN3CCNC3=O)c2)nn1,,> 75 µM,,,> 3.1,4.62,,
< 4.12,5.38,C[n+]1nn(-c2ccc(-c3nc(-c4ccc(Oc5ccccc5)cc4)c(-c4ccccc4)s3)c(OCCN3CCNC3=O)c2)cc1CCCCN,4.91,42.6 µM,,> 6.1,2.8,4.82,> 75 µM,
,,CCCCCCCCCCCCCCCCOP(=O)([O-])OCC[N+](C)(C)C [MILTEFOSINE],,> 75 µM,,,> 125,6.22,,
< 4.12,5.27,C[n+]1nn(-c2ccc(-c3nc(CCC4Cc5ccccc5O4)cs3)c(OCCN3CCNC3=O)c2)cc1CCCCN (configuration not stated),< 4.12,,,< 1,,,> 75 µM,
< 4.12,5.17,C[n+]1nn(-c2ccc(-c3nc(CCc4ccc(-c5ccccc5)cc4)c(-c4ccccc4)s3)c(OCCN3CCNC3=O)c2)cc1CCCCN,5.22,54.5 µM,,7.8,2.2,4.62,46.5 µM,
< 4.12,5.26,COc1cc(-n2cc(CCCCN)[n+](C)n2)ccc1-c1nc(CCc2ccc(-c3ccccc3)cc2)cs1,5.12,,,4.7,,,35.9 µM,

Compound,pIC50 (Trypanothione reductase [4]),pIC50 (Trypanothione reductase [9]),pEC50 (Leishmania infantum [1]),CC50 at 72 h [2],solubility thermodynamic at 24 h [3],selectivity ratio [5],selectivity ratio [6],pEC50 (Leishmania infantum [7]),CC50 at 24 h [8],other results
C[n+]1nn(-c2ccc(-c3nc(CCc4ccc(-c5ccccc5)cc4)cs3)c(OCCN3CCNC3=O)c2)cc1CCCN.O=C(O)C(F)(F)F.O=S(=O)([O-])C(F)(F)F,4.34,,5.32,> 75 µM,21600 µg/mL,> 15.6,> 10.3,5.14,> 75 µM,
C[n+]1nn(-c2ccc(-c3nc(-c4ccccc4)cs3)c(OCCN3CCNC3=O)c2)cc1CCCCN,,4.69,4.20,,,> 1.2,,,> 75 µM,
CC[n+]1nn(-c2ccc(-c3nc(CCc4ccc(-c5ccccc5)cc4)cs3)c(OCCN3CCNC3=O)c2)cc1CCCCN,4.24,,4.85,63.8 µM,,> 5.6,6.4,5.00,> 75 µM,
C[n+]1nn(-c2ccc(-c3nc(-c4ccccc4)c(-c4ccccc4)s3)c(OCCN3CCNC3=O)c2)cc1CCCCN,,5.41,4.89,> 75 µM,,> 5.8,,4.13,> 75 µM,
C[n+]1nn(-c2ccc(-c3nc(CCc4ccccc4)cs3)c(OCCC3CCNCC3)c2)cc1CCCCN,,5.66,< 4.12,,,< 1,,,> 75 µM,
C[n+]1nn(-c2ccc(-c3nc(CCc4ccc5ccccc5c4)cs3)c(OCCN3CCNC3=O)c2)cc1CCCCN.O=C(O)C(F)(F)F.O=S(=O)([O-])C(F)(F)F,< 4.12,,4.89,> 75 µM,23500 µg/mL,> 5.8,> 2.8,4.57,> 75 µM,pIC50 (Trypanothione reductase [12]): 5.29; pIC50 (Trypanothione reductase [13]): 5.04; pIC50 (Trypanothione reductase [14]): 5.38
C[n+]1nn(-c2ccc(-c3nc(CCc4ccccc4)cs3)c(OCCN3CCNC3=O)c2)cc1CCCCN.O=C(O)C(F)(F)F.O=S(=O)([O-])C(F)(F)F,,5.03,4.18,,> 15900 µg/mL,> 1.1,,,> 75 µM,pIC50 (Trypanothione reductase [12]): 4.57; pKi (Trypanothione reductase [15]): 5.14; pIC50 (Trypanothione reductase [13]): 4.31; pIC50 (Trypanothione reductase [14]): 4.73; pKd (Trypanothione reductase [16]): 6.00
C[n+]1nn(-c2ccc(-c3nc(CCc4ccccc4)cs3)c(OCCN3CCNC3=O)c2)cc1CCCN,,4.38,< 4.12,,,< 1,,,> 75 µM,
